Sampled rows, rich in hits. Any-hit rate of the full collection: about 2.1%.
RORa activator = activates the human nuclear receptor RORA | P35398 | CHO-K1 Gal4-RORA LBD luciferase reporter, luminescence; percent increase over mock-subtracted basal signal | activation, % at 10 µM | actives 1.5% (n = 65,000) | AID 560;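 active means activation above the mean of all tested compounds plus 3 SD, cut at about 49% in these data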;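 further: 0% = DMSO-treated RORA cells and 100% = added signal equal to DMSO minus mock-transfected cells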
Target sequence (P35398 whole entry, looked up, the tested form may be a part): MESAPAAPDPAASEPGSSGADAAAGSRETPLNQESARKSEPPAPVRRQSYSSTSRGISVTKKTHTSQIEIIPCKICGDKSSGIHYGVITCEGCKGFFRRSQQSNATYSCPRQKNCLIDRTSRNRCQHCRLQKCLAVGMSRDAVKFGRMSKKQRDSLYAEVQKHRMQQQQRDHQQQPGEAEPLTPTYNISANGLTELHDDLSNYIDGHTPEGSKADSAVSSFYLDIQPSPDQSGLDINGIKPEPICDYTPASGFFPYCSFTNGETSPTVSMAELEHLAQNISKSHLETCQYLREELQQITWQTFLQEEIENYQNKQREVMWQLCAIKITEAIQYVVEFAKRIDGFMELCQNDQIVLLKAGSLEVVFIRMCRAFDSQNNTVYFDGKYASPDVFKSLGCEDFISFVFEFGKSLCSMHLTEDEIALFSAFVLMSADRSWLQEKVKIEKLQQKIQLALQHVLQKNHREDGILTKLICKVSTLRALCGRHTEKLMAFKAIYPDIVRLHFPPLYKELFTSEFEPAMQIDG
CD11b adhes enh = increases human CD11b/CD18 adhesion to fibrinogen; P05107+P11215; K562 CD11b/CD18 adhesion to fibrinogen, ATPlite luminescence; activation, % at 10 µM; actives 0.07% (n = 93,000);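 active means 10 µM primary screen giving 50% or more activity, confirmed by 40% or more on retest at that dose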
TNAP act mid DEA = activates human TNAP at intermediate phosphate acceptor concentration. 64,000 tested, under 10 active. P05186. activation factor at 20 µM. purified TNAP, CDP-star luminescence, 100 mM DEA, 30 min; stronger effect = higher value; scale: 0 levamisole-inhibited, 1 vehicle-only enzyme. AID 813;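 active means activation factor of at least 2 at 20 µM, relative to controls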
Mac1 fbg inh = inhibitors of human CD11b/CD18 binding to fibrinogen; inhibition, % at 10 µM; K562 CD11b/CD18 adhesion to fibrinogen, ATPlite luminescence; Mn2+ added to activate the integrin; actives 0.54% (n = 93,000); AID 1497; P05107+P11215;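 active means primary inhibition of 50% or more at 10 µM, then 40% or more on retest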
MT1-MMP txn act = MT1-MMP promoter transcription activation; HT1080 MT1-MMP promoter luciferase reporter, luminescence, overnight; stronger effect = higher value; actives 0.16% (n = 86,000); activation factor at 10 µM; AID 750;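 active means activation factor of at least 2 for MT1-MMP transcription at 10 µM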
SF1 activator = activates the human nuclear receptor SF-1 | Q13285 | CHO-K1 Gal4-SF-1 LBD luciferase reporter; % increase over DMSO SF-1-specific signal | activation, % at 10 µM | actives 1.9% (n = 65,000) | AID 522;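 active means activation above the mean activation of all tested compounds plus 3 SD, cut at about 50% in these data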
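Test system: transient Gal4-SF-1 LBD reporter, CHO-K1; Amount: 4,000 CHO-K1 cells per well; Doses: 10 µM only; Timing: compound exposure 20 h at 37 °C; Signal: luciferase light emission; Read-out basis: percent activation relative to DMSO median and mock-transfected background; Control set: DMSO negative control and −SF1 background wells; Replicates: one test per compound.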
* marks the source's active call; other numbers are inactive results; nt = no result given.

SMILES	RORa activator	CD11b adhes enh	TNAP act mid DEA	Mac1 fbg inh	MT1-MMP txn act	SF1 activator
COc1ccc(-c2noc(CSc3ccccc3)n2)cc1OC	38.1	-3.0	1	9.3	1.7	68.2*
O=C(NCc1ccc2c(c1)OCO2)c1cnc2n(c1=O)CCS2	4.5	-2.6	1.1	0.1	1.2	-5.3
COc1ccc(NC(=O)c2cc(-c3cccnc3)nc3ccc(C)cc23)cc1OC	nt	1.3	nt	12.6	nt	nt
CC(C)(C)c1csc(NC(=O)c2ccc3nccnc3c2)n1	nt	-0.9	nt	-9.9	2*	nt
Cc1ccccc1CNC(=O)c1ccc(CSCc2ccccc2)cc1	nt	15.8	nt	4.8	nt	nt
Cc1cc(NC(=O)c2noc3c2CCCC3)no1	7.3	1.9	1	-6.0	1.3	12.6
COC(=O)[C@@]1(Cc2ccccc2)[C@H]2c3cc(C(=O)N4CCCC4)n(Cc4c(CO)[nH]cc(C)c4=O)c3C[C@H]2CN1C(=O)c1ccccc1	nt	nt	nt	nt	1.2	nt
O=C(OCc1csc(-c2ccccc2)n1)c1cccs1	30.6	-1.8	0.8	27.1	1.5	43.0
COc1ccc(Cn2c(C3CC3)nc3ccc(NC(=O)c4ccco4)cc3c2=O)cc1	43.8	2.6	0.9	-2.9	1.6	59.2*
CCCc1nc(-c2ccc(-c3ccc(F)cc3)cc2)no1	17.7	-1.1	0.8	18.3	1.4	53.3*
Cc1ccc(N2C(=O)c3ccc(N)cc3C2=O)cc1C	106.9*	nt	1	nt	1.8	64.1*
CCC1=C2CC[C@H]3C(=O)N(C)C(=O)[C@H]3[C@H]2[C@@]2(C)C(=NCC(=O)OC)OC(=O)N2C1=O	nt	nt	nt	nt	1.1	nt
C=CCn1c(-c2ccccc2)c[nH]c1=S	5.9	0.6	1.2	-13.7	1.6	52.9*
O=C(N/N=C/c1ccc(-c2ccc(S(=O)(=O)Nc3ncccn3)cc2)o1)c1cc2ccccc2cc1O	nt	52.8*	nt	-11.1	nt	nt
Cc1cc(OCC(=O)Nc2ccncc2)c(C)cc1Br	nt	-10.5	nt	98.0*	1.1	nt
COc1ccc(/C(C)=N/OC/C(O)=C(\C#N)c2nc3ccccc3[nH]2)cc1	nt	10.7	nt	-0.4	nt	nt
Cc1ccn2cc(C(=O)Nc3ccccc3N3CCOCC3)nc2c1	54.9*	2.5	1	-6.6	1.3	18.4
O=[N+]([O-])c1cc([N+](=O)[O-])c2cccnc2c1Oc1ccccc1O	nt	-9.5	nt	90.0*	nt	nt
Cc1nn(-c2nc3ccccc3s2)c(N)c1-c1ccccc1	43.3	4.0	0.9	19.1	0.7	60.0*
C=CCNC(=O)C1CCN(c2nc(C)cc(-c3ccccc3)n2)CC1	32.6	-2.5	0.9	-15.7	1.7	101.7*
COCC1C2CC[C@H]3C(OCc4ccc(F)cc4C(F)(F)F)OC[C@]4(C)[C@H]3C2=C(CN4C(=O)OC(C)(C)C)[C@H](C)C1COC (some centres undefined)	nt	nt	nt	nt	1	nt
Brc1ccc(-c2nnc(-c3ccco3)o2)cc1	29.1	-2.7	0.9	-2.0	1.4	21.8
CCOC(=O)N1CCN(C(=O)CSc2nnc(-c3ccc(C)c(C)c3)o2)CC1	19.7	-4.9	1	-6.7	1	5.0
O=C(NC1CCCCCC1)c1cccs1	24.2	nt	0.9	nt	1.3	-1.8
CC(=NC1CC1)c1c(-c2ccccc2)[nH]n(-c2nc3ccccc3s2)c1=O	nt	-5.4	nt	1.4	nt	nt
SMILES	RORa activator	CD11b adhes enh	TNAP act mid DEA	Mac1 fbg inh	MT1-MMP txn act	SF1 activator
O=C(Nc1ccc2c(c1)OCO2)c1cnc2n(c1=O)CCS2	36.3	nt	1	nt	1.3	62.3*
CCN(CC)C(=O)Oc1ccc2c(=O)c(-c3ccc(OC)cc3)c(C)oc2c1	60.4*	-1.5	0.9	-9.5	1.2	31.3
O=C(NC1(C(F)(F)F)NC(=O)N(Cc2ccccc2)C1=O)c1cccs1 (centres undefined)	nt	nt	nt	nt	1.1	nt
Cn1cccc1C(=O)OCc1csc(-c2ccccc2)n1	59.1*	-0.7	1	35.0	0.6	6.4
O=C(Nc1cc(S(=O)(=O)N2CCCCC2)ccc1O)c1ccccc1NS(=O)(=O)c1ccc(F)c(F)c1	nt	1.9	nt	34.4	nt	nt
COC(=O)c1c(NC(=O)c2ccoc2C)sc2c1CCC2	-3.5	6.7	0.9	1.2	1.2	-10.8
CCOC(=O)c1[nH]c(C)c(C(=O)NCCC2=CCCCC2)c1C	0.7	-3.4	1	-23.4	1.1	24.0
N/C(=N\OC(=O)c1ccc(Cl)cc1)c1nonc1N	nt	3.9	nt	-29.3	nt	nt
Cc1ccc(-n2cc(-c3ccccc3)[nH]c2=O)cc1F	39.9	4.4	0.8	17.7	1.4	86.8*
COc1ccc(NC(=O)c2cc(-c3ccc(C)o3)nc3ccccc23)cc1OC	53.0*	12.6	1	-16.3	1.2	23.6
O=[N+]([O-])c1ccc(O)c(/C=N/n2cnc3ccccc32)c1	nt	-8.1	nt	103.6*	nt	nt
COc1cc(-c2nc(-c3cccc(C)c3)no2)cc(OC)c1OC	10.5	nt	0.9	nt	1.5	12.0
O=c1c(-c2ccccc2)n[nH]c2ccccc12	31.1	-0.4	1	5.4	1.1	75.3*
O=C(N/N=C/C=C/c1ccco1)/C(=C/c1ccccc1)NC(=O)c1ccccc1	nt	-2.2	nt	4.1	nt	nt
Cc1ccc2nc(Cc3ccc(N)cc3)oc2c1	38.9	-1.8	1	-16.8	1.6	67.8*
CCN(CC)c1ccc(-n2cc3c(=O)n(C)c(=O)n(C)c3c2)cc1	6.3	-4.4	0.9	8.7	1.2	55.5*
CCn1nnc(NC(=O)COc2ccc(C3CCCCC3)cc2)n1	3.1	-9.4	1	74.4*	1	-9.1
N/C(=N\O)c1ccc(NC(=O)c2cccs2)cc1	35.5	0.9	0.9	7.3	1.5	52.4*
CC(C)(C)C1CCc2onc(C(=O)Nc3cccnc3)c2C1 (centres undefined)	8.5	-3.8	0.8	-3.0	1	-15.2
CC(C)(C)NC(=O)C(c1ccc(I)cc1)N(CCN1CCOCC1)C(=O)CCCNC(=O)c1ccccc1 (centres undefined)	nt	nt	nt	nt	1	nt
CC(=O)N1C2(C=CC1(C)C(=O)NCCN1CCOCC1)CCCCC2 (centres undefined)	nt	nt	nt	nt	1.2	nt
Cc1ccccc1Oc1nnc(-c2cccs2)c2ccccc12	nt	6.7	nt	6.3	nt	nt
CCC1CCCCN1C(=O)c1cc(-c2ccc(Cl)c(Cl)c2)on1 (centres undefined)	54.4*	nt	0.9	nt	1.6	39.7
COc1ccc(N(C)S(=O)(=O)c2cccc3cccnc23)c(OC)c1	12.7	53.5*	0.7	-2.1	1.3	14.9
CN1C(=O)/C(=C2\SC(N3CCCCCC3)=NC2=O)c2ccccc21	nt	0.3	nt	-3.6	nt	nt
SMILES	RORa activator	CD11b adhes enh	TNAP act mid DEA	Mac1 fbg inh	MT1-MMP txn act	SF1 activator
Cc1ccc(-n2ncc3c2ncn2c(C)nnc32)cc1C	59.5*	nt	0.4	nt	1	20.7
O=C(NCc1ccco1)C1(c2ccc(Br)cc2)CCCC1	nt	3.1	nt	-44.5	1.2	nt
CCCCCCN(C(=O)CCCCCN1C(=O)NC(c2ccc3ccccc3c2)C(C(=O)OCc2ccccc2)=C1C)C(C(=O)NCCCC)c1ccc(OCC(=O)OC)c(C(=O)OC)c1 (centres undefined)	nt	nt	nt	nt	1	nt
CN(C)c1ccccc1C(=O)c1ccccc1N(C)C	78.9*	0.1	0.9	0.1	1.6	78.1*
CCc1ccccc1NC(=O)c1cnccn1	0.1	nt	0.9	nt	1.1	-4.0
CC(=O)c1ccc(NC(=O)c2cccs2)cc1	nt	-1.5	nt	-10.4	1.3	nt

Bioassay records deposited in PubChem BioAssay by several laboratories.
